# Assay outcomes as filed in PubChem BioAssay.
# LANA-nucl inh: inhibitors of KSHV LANA binding to nucleosomes; 51,000 tested, 0.3% active; FITC-LANA1-23 / chicken nucleosome fluorescence polarization; active compounds read low; z-score (no concentration beside the values);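 active = both repeat wells score below -2 in polarization z-score versus plate sample wells, excluding overly bright wells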
#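 Test system: purified chicken nucleosomes with FITC-labelled LANA N-terminal peptide (1-23); Input: 240 nM purified chicken nucleosomes (480 nM peptide binding sites), final; Medium: TEN-BT buffer, pH 7.5; Timing: 10–45 min, room temperature; Technique: fluorescence polarization, 480 nm excitation, 535 nm parallel and perpendicular emission; Replication: duplicates.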
# BasE inh: inhibitors of Acinetobacter baumannii siderophore enzyme BasE | 84,000 tested, 0.1% active | inhibition, % (test concentration not listed) | purified BasE, fluorescence polarization binding displacement; in the data active = inhibition above about 25%, passing the limit was not always enough
# A number is an active result; 0 = inactive; - = not tested or not shown; ! = not active in a repeat. Most compounds without a hit are left out; they make up all but 0.3% or so of the library.
SMILES,LANA-nucl inh,BasE inh
COC(=O)c1ccccc1NC(=O)Cc1ccsc1,-,0
COCCn1ccc2nc(SC)ncc2c1=O,0,0
COc1cc(C(=O)CSc2nccc(C)n2)cc(OC)c1OC,-,0
Cc1cc2c(n1-c1ccc(C(=O)O)cc1)CCCC2,0,31
O=C(c1ccc(O)cc1)c1ccc(O)cc1O,0,31
CC1CCCC(NC(=O)CN2N=C(c3ccc(Cl)cc3)CCC2=O)C1C (stereo not given),0,0
Oc1cc(O)cc(/C=C/c2ccc(O)c(O)c2)c1,0,86
Cc1ccc(C(=O)Oc2c(CN3CCN(C)CC3)cc(Cl)c3cccnc23)cc1,-,0
CCN1/C(=C(\C#N)c2nc(C#N)c(C#N)nc2N2CCOCC2)Nc2ccccc21,-3.2,0
CC(O)c1cc2ccccc2o1 (stereo not given),-,0
CCOC(=O)c1c(C)n(C)c2ccc(O)cc12,0,0
COc1cccc(C2CC(=O)NC(NC(=O)c3cccc(Cl)c3)=N2)c1OC (stereo not given),0,0
COC(=O)c1sc2nc3c(c(C(F)(F)F)c2c1N)CN(C(C)=O)CC3,-8.1,0
CN1c2ccccc2C(=O)C(=C2SCCCS2)S1(=O)=O,0,0
Oc1cccc(/C=N/n2cnnc2)c1,0,0
COCc1cc(C)nc(SCC(=O)c2ccc(O)c(O)c2)c1C#N,-,37
Cc1ccccc1OCC1=NN2C(=N)/C(=C\c3ccc(SCc4ccco4)o3)C(=O)N=C2S1,0,0
O=C1NC(c2ccc(F)cc2)(C(F)(F)F)C(=O)N1Cc1ccco1 (stereo not given),0,0
Clc1ccc2c(c1)NNc1nncn1-2,0,0
CCOC(=O)C1=C(Nc2ccc(OC)cc2)OCC1=O,-2.1,0
CCCCn1c(SC=O)nc2ccccc2c1=O,-,0
O=C1c2ccccc2-c2n[nH]c3cccc1c23,-2!,0
O=C(Cc1ccccc1)OCc1nnc(-c2ccccc2)o1,0,0
Cc1cc2c(n1-c1ccc(C(=O)NCCc3cccs3)cc1)CCCC2,0,0
CC(C)Cn1c(=O)n(C)c(=O)c2cc(C(=O)c3cc(Cl)cc(Cl)c3O)cnc21,-,0
SMILES,LANA-nucl inh,BasE inh
NCC1CCN(S(=O)(=O)c2ccccc2)CC1,0,0
C=Cn1c(=N)n(C)c2ccccc21,0,0
CC(C)c1c(Br)c(=O)oc2c3c4c(cc12)CCCN4CCC3,-,0
CCOC(=O)c1cc2c(=O)n3ccccc3nc2n(C2CCCCC2)c1=NC(=O)c1cccnc1,-2.6,0
O=C(NCCCO)Nc1ccc2nc(-c3ccco3)c(-c3ccco3)nc2c1,-3,0
Cn1c(=O)c2nc3ccc(N=Cc4c(O)n(Cc5ccccc5)c(=O)[nH]c4=O)cc3nc2n(C)c1=O,-2.3,0
O=C1NC2(CCCCC2)Nc2ccccc21,0,0
Cc1cc(C)c(NCc2ccccc2O)c(C)c1,0,0
COc1ccc(NC(=O)c2ccc(N3C(=O)c4ccccc4C3=O)cc2)cc1,-,0
Cc1ccccc1OCC1=NN2C(=N)/C(=C/c3ccc(N(C)C)cc3)C(=O)N=C2S1,-4.8,0
CCCCNC(=O)c1ccc2c(c1)NC(=O)C(C)N2 (stereo not given),-3.2,0
COc1ccc(OC(=O)c2csc(COc3ccc4nonc4c3)n2)cc1,-,0
O=C1C(c2ccc(I)cc2)=C(O)c2ccccc21,-,0
O=c1c(-c2ccc(Oc3ccccc3)cc2)[n+]([O-])c2ccccc2n1O,0,0
COC(=O)c1cc(-c2cocc2C=C(C#N)C#N)ccc1Cl,-4.7,0
COc1nc2sccn2c1/C=N/N1CC(=O)NC1=O,-,0
CCOC(=O)c1c2ccc(O)cc2n2ccccc12,-7,-
O=C(O)CSc1nnc2n1-c1ccc(Cl)cc1NN2,-5.6,0
COc1ccccc1-c1nnc2ccc3ccccc3n12,-,0
O=C1NC2(Cc3ccccc3C2)Nc2ccccc21,-2,0
COC(=O)c1cnn(-c2c(Cl)cccc2Cl)c1C=C(C#N)C#N,0,0
COc1ccc(CNC(=O)C2CCCCC2C(=O)N2CCc3ccccc32)cc1OC (stereo not given),-,0
CC(CNC(=O)c1cc(C2CC2)[nH]n1)c1ccccc1 (stereo not given),0,0
O=C(O)c1ccc(CN2C(=O)COc3ccccc32)o1,0,0
CC(OC(=O)c1ccccc1)C(=O)NCc1ccc2c(c1)OCO2 (stereo not given),-,0
SMILES,LANA-nucl inh,BasE inh
COC(=O)C1=C(N)Oc2cc(C)[nH]c(=O)c2C1c1ccccc1OC (stereo not given),0,43
Cc1cc(=O)[nH]c(SCC(=O)c2cccs2)n1,-,0
O=C(CCc1c[nH]c2ccccc12)OCc1nnc(-c2ccccc2)o1,-2.1,0
O=C1/C(=C/c2ccccc2)CC/C1=C1\SCC(=O)N1c1ccccc1,-,0
CN(CC1CCCO1)S(=O)(=O)c1ccc(C(=O)N2CCOCC2)cc1 (stereo not given),0,0
Cc1ccc(C)n1-c1cc(Cl)ccc1C(=O)O,0,85
Cc1ccc(C)c(NC(=S)N(Cc2ccco2)C(C)c2ccco2)c1 (stereo not given),0,0
O=C(O)C1(N2CCCCC2)CCCCC1,0,0
COc1cc(/C=N/NC(=O)c2cc(C3CC3)[nH]n2)ccc1O,0,49
Cc1ccc(C)n1-c1cc(Cl)ccc1N1CCCCC1,-,0
O=C(Cn1cnc2ccccc21)OCc1ccc(Br)cc1,-,27
COc1ccc(C2C(C(N)=O)C(=O)NC(O)(c3ccccc3)C2C#N)cc1 (stereo not given),-2.3,0
COC(=O)Nc1ccccc1NC(=O)OC,0,0
COc1ncnc(Cl)c1N,0,0
CCOc1cccc(CNc2ccc(N3CCCC3)cc2)c1,0,0
CN(C(=O)/C=C/c1cccs1)c1ccccc1,-,0
O=c1[nH]nc2c3c(cccc13)-c1ccccc1-2,0,0
O=C(OCc1ncc(-c2ccccc2)o1)c1ccccc1C(=O)c1ccc2c(c1)OCCO2,-,0
COc1cc(/C=N/NC(=O)c2ccccc2-n2cccc2)ccc1O,-,0
O=c1c(Cl)c(Cl)cnn1CN1CCCC1c1nc2ccccc2s1 (stereo not given),-,0
CC(C)c1cc(N)on1,-,0
Cc1cc(C(=O)NCC(C)c2ccccc2)n[nH]1 (stereo not given),-2.2,0
COc1ccc(C(=O)NCc2nnc(SCC(=O)Nc3ccc(C)cc3C)o2)cc1OC,0,0
N#Cc1cccc2c1[nH]c1ccc(Cl)cc12,0,0
COc1ccc(S(=O)(=O)NNC(N)=S)cc1,0,0
SMILES,LANA-nucl inh,BasE inh
O=C(CCc1nc2ccccc2c(=O)[nH]1)Nc1ccc(F)cc1,-,0
Nc1ccc2c3c(cccc13)C(=O)C=C2,-,0
NC(=O)Cn1cnc2ccccc21,0,0
Cn1c(O)c(C=Nc2ccccc2)c(=O)[nH]c1=S,0,0
O=C1C(c2ccnc3ccccc23)=C(O)c2ccccc21,-4.2,0
COc1ccc(C(=O)C(C)Sc2nnc(-c3ccccc3OC)n2C)cc1 (stereo not given),-,0
O=c1ccc2cc3c4c(c2o1)CCCN4CCC3,-5.2,0
COc1cccc(=O)c2c(C)oc(C)c12,-4.4,0
Cc1ccnc(Cl)c1N,0,45
CC(=O)N/N=C/c1ccccc1,0,0
CN1CCN(c2nc(C#N)c(C#N)nc2C(C#N)=C2Nc3ccccc3N2)CC1,0,0
CCOC(=O)c1cc2c(=O)n3ccccc3nc2n(CC2CCCO2)c1=NC(C)=O (stereo not given),0,0
Oc1ccc(C2SCCS2)cc1,-,53
O=C(Nc1ccccc1)c1cccnc1,-,0
CC(=O)[C@]1(O)Cc2c(O)c3c(c(O)c2[C@@H](O[C@H]2C[C@H](N)[C@H](O)[C@H](C)O2)C1)C(=O)c1ccccc1C3=O,-10!,-
